Test results taken from ChEMBL document CHEMBL5303300, “EUbOPEN Chemogenomics Library - Multiplex” (2023).
Several values for one entry are separate records, joined by “and”; a condition that tells them apart may be missing. Equal entries are not always repeated.

Tested on: HEK-293T
Test: Multiplex assay against HEK293T
Format: toxicity, cell-based
Conditions: human, number of replicates 2
How it was run: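 Compound was added to live cells that had been stained at seeding with Hoechst33342, BioTracker Green Microtubule Cytoskeleton Dye, MitoTracker Red and Annexin V Alexa Fluor 680, and imaging followed on a CQ1 microscope at 37°C and 5% CO2. CellPathfinder machine-learning gating divided cells into Hoechst high-intensity objects or normal cells, normal cells into healthy, pyknosed or fragmented nuclei, and pyknosed cells into mitotic or apoptotic. Tubulin, mitochondrial-mass and membrane-permeability phenotypes are per cents of healthy-nucleus cells.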

[1] = 12 h, 1 µM, compound concentration 1 uM
[2] = 12 h, 10 µM, compound concentration 10 uM
[3] = 24 h, 1 µM, compound concentration 1 uM
[4] = 24 h, 10 µM, compound concentration 10 uM
[5] = 48 h, 1 µM, compound concentration 1 uM
[6] = 48 h, 10 µM, compound concentration 10 uM

Q: Which “Population Apoptotic (%)” value [1] does the source give for `COCCN1CCN(CCn2ccc(Nc3ncc4c(n3)-c3c(nn(C)c3-c3ccccc3)C[C@H]4C)n2)CC1` here?
A: 55% and 57%

Q: What about the “Population Fragmented Nuclei (%)” value [1] of the same compound?
A: 2% and 5%

Q: And the “Population Healthy Nuclei (%)” value [1]?
A: 86% and 79%

Q: What about the “Population Hoechst High Intensity Objects (%)” value [1] of the same compound?
A: 14% and 13%

Q: What about the “Population Membrane Permeable-Phenotype (%)” value [1] of the same compound?
A: 3%

Q: And the “Population Mitochondria Different-Phenotype (%)” value [1]?
A: 44% and 55%

Q: And the “Population Mitotic Cells (%)” value [1]?
A: 44% and 42%

Q: And the “Population Normal (%)” value [1]?
A: 85% and 86%

Q: What about the “Population Pyknosed Nuclei (%)” value [1] of the same compound?
A: 11% and 15%

Q: What about the “Population Tubulin-Different-Phenotype (%)” value [1] of the same compound?
A: 73% and 85%

Q: What about the “Total Cell Count” value [1] of the same compound?
A: 402 and 361

Q: And the “Population Apoptotic (%)” value [2]?
A: 66% and 76%

Q: What about the “Population Fragmented Nuclei (%)” value [2] of the same compound?
A: 5%

Q: What about the “Population Healthy Nuclei (%)” value [2] of the same compound?
A: 76% and 78%

Q: What about the “Population Hoechst High Intensity Objects (%)” value [2] of the same compound?
A: 21% and 20%

Q: And the “Population Membrane Permeable-Phenotype (%)” value [2]?
A: 2%

Q: What about the “Population Mitochondria Different-Phenotype (%)” value [2] of the same compound?
A: 65% and 76%

Q: And the “Population Mitotic Cells (%)” value [2]?
A: 33% and 23%

Q: What about the “Population Normal (%)” value [2] of the same compound?
A: 78% and 79%

Q: And the “Population Pyknosed Nuclei (%)” value [2]?
A: 18% and 16%

Q: What about the “Population Tubulin-Different-Phenotype (%)” value [2] of the same compound?
A: 94% and 95%

Q: What about the “Total Cell Count” value [2] of the same compound?
A: 332 and 297

Q: And the “Population Apoptotic (%)” value [3]?
A: 48% and 64%

Q: What about the “Population Fragmented Nuclei (%)” value [3] of the same compound?
A: 7% and 3%

Q: What about the “Population Healthy Nuclei (%)” value [3] of the same compound?
A: 86% and 90%

Q: And the “Population Hoechst High Intensity Objects (%)” value [3]?
A: 15% and 17%

Q: What about the “Population Membrane Permeable-Phenotype (%)” value [3] of the same compound?
A: 1% and 2%

Q: And the “Population Mitochondria Different-Phenotype (%)” value [3]?
A: 30% and 33%

Q: What about the “Population Mitotic Cells (%)” value [3] of the same compound?
A: 52% and 35%

Q: And the “Population Normal (%)” value [3]?
A: 84% and 82%

Q: What about the “Population Pyknosed Nuclei (%)” value [3] of the same compound?
A: 6%

Q: And the “Population Tubulin-Different-Phenotype (%)” value [3]?
A: 74% and 75%

Q: What about the “Total Cell Count” value [3] of the same compound?
A: 473 and 331

Q: And the “Population Apoptotic (%)” value [4]?
A: 71% and 78%

Q: What about the “Population Fragmented Nuclei (%)” value [4] of the same compound?
A: 5% and 2%

Q: And the “Population Healthy Nuclei (%)” value [4]?
A: 72% and 83%

Q: And the “Population Hoechst High Intensity Objects (%)” value [4]?
A: 25% and 24%

Q: What about the “Population Membrane Permeable-Phenotype (%)” value [4] of the same compound?
A: 1% and 2%

Q: And the “Population Mitochondria Different-Phenotype (%)” value [4]?
A: 71% and 75%

Q: What about the “Population Mitotic Cells (%)” value [4] of the same compound?
A: 28% and 21%

Q: And the “Population Normal (%)” value [4]?
A: 74% and 75%

Q: What about the “Population Pyknosed Nuclei (%)” value [4] of the same compound?
A: 22% and 14%

Q: What about the “Population Tubulin-Different-Phenotype (%)” value [4] of the same compound?
A: 90% and 92%

Q: And the “Total Cell Count” value [4]?
A: 250 and 217

Q: And the “Population Apoptotic (%)” value [5]?
A: 73% and 30%

Q: And the “Population Fragmented Nuclei (%)” value [5]?
A: 12% and 8%

Q: And the “Population Healthy Nuclei (%)” value [5]?
A: 84% and 87%

Q: What about the “Population Hoechst High Intensity Objects (%)” value [5] of the same compound?
A: 27% and 18%

Q: And the “Population Membrane Permeable-Phenotype (%)” value [5]?
A: 4% and 2%

Q: And the “Population Mitochondria Different-Phenotype (%)” value [5]?
A: 5% and 10%

Q: What about the “Population Mitotic Cells (%)” value [5] of the same compound?
A: 26% and 70%

Q: What about the “Population Normal (%)” value [5] of the same compound?
A: 72% and 81%

Q: And the “Population Pyknosed Nuclei (%)” value [5]?
A: 3% and 4%

Q: And the “Population Tubulin-Different-Phenotype (%)” value [5]?
A: 63% and 68%

Q: And the “Total Cell Count” value [5]?
A: 864 and 570

Q: What about the “Population Apoptotic (%)” value [6] of the same compound?
A: 66%

Q: What about the “Population Fragmented Nuclei (%)” value [6] of the same compound?
A: 7% and 6%

Q: And the “Population Healthy Nuclei (%)” value [6]?
A: 89% and 82%

Q: And the “Population Hoechst High Intensity Objects (%)” value [6]?
A: 24% and 20%

Q: What about the “Population Membrane Permeable-Phenotype (%)” value [6] of the same compound?
A: 0% and 4%

Q: What about the “Population Mitochondria Different-Phenotype (%)” value [6] of the same compound?
A: 49% and 51%

Q: And the “Population Mitotic Cells (%)” value [6]?
A: 33%

Q: And the “Population Normal (%)” value [6]?
A: 75% and 79%

Q: What about the “Population Pyknosed Nuclei (%)” value [6] of the same compound?
A: 3% and 10%

Q: And the “Population Tubulin-Different-Phenotype (%)” value [6]?
A: 86% and 82%

Q: And the “Total Cell Count” value [6]?
A: 245 and 220
